From ChEMBL document CHEMBL4334458, “Design, synthesis and antibacterial evaluation of novel 15-membered 11a-azahomoclarithromycin derivatives with the 1, 2, 3-triazole side chain” (Eur J Med Chem, 2019)
≈ marks a conversion by molar mass, not a printed value.

Legend:
Type in all cases: functional
Staphylococcus aureus [1] = test: Antibacterial activity against penicillin-resistant Staphylococcus aureus ATCC 31007 incubated for 24 hrs by broth dilution method; settings: ATCC 31007, 24 h
Bacillus subtilis = test: Antibacterial activity against penicillin-susceptible Bacillus subtilis ATCC 9372 incubated for 24 hrs by broth dilution method; settings: ATCC 9372, 24 h
Outline: (§1)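 CLSI broth microdilution in cation-adjusted Mueller-Hinton broth. Twofold dilutions spanned 0.25–128 or 0.5–256 µg/mL, with CAM and AZM as controls. Log-phase bacteria were added and incubated 24 h at 37 °C. MIC was read by turbidity as the concentration of the last clear well.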

Escherichia coli = test: Antibacterial activity against penicillin-susceptible Escherichia coli ATCC 25922 incubated for 24 hrs by broth dilution method; settings: ATCC 25922, 24 h; outline: as §1
Streptococcus pneumoniae [2] = test: Antibacterial activity against erythromycin-resistant Streptococcus pneumoniae AB11 expressing the ermB and mefA incubated for 24 hrs by broth dilution method
Pseudomonas aeruginosa = test: Antibacterial activity against penicillin-susceptible Pseudomonas aeruginosa ATCC 27853 incubated for 24 hrs by broth dilution method; settings: ATCC 27853, 24 h; outline: as §1
Streptococcus pyogenes [3] = test: Antibacterial activity against erythromycin-susceptible Streptococcus pyogenes 1 clinical isolate incubated for 24 hrs by broth dilution method; outline: as §1
Streptococcus pneumoniae [4] = test: Antibacterial activity against erythromycin-resistant Streptococcus pneumoniae B1 expressing the ermB incubated for 24 hrs by broth dilution method
Staphylococcus aureus [5] = test: Antibacterial activity against methicillin-resistant Staphylococcus aureus ATCC 43300 incubated for 24 hrs by broth dilution method; settings: ATCC 43300, 24 h
Streptococcus pyogenes [6] = test: Antibacterial activity against erythromycin-resistant Streptococcus pyogenes 2 clinical isolate incubated for 24 hrs by broth dilution method
Staphylococcus aureus [7] = test: Antibacterial activity against erythromycin-susceptible Staphylococcus aureus ATCC 25923 incubated for 24 hrs by broth dilution method; settings: ATCC 25923, 24 h; outline: as §1
Streptococcus pyogenes [8] = test: Ratio of MIC for CAM to MIC for test compound for antibacterial activity against erythromycin-resistant Streptococcus pyogenes 2 clinical isolate incubated for 24 hrs by broth dilution method
Outline: (§2)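 Ratio of clarithromycin MIC to compound MIC. Both MICs come from CLSI broth microdilution in cation-adjusted Mueller-Hinton broth with 2-fold dilutions, log-phase inoculum and 24 h at 37 °C, read by turbidity as the last clear well.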

Staphylococcus aureus [9] = test: Ratio of MIC for CAM to MIC for test compound for antibacterial activity against penicillin-resistant Staphylococcus aureus ATCC 31007 incubated for 24 hrs by broth dilution method; outline: as §2
Staphylococcus aureus [10] = test: Ratio of MIC for CAM to MIC for test compound for antibacterial activity against methicillin-resistant Staphylococcus aureus ATCC 43300 incubated for 24 hrs by broth dilution method; outline: as §2
Streptococcus pneumoniae [11] = test: Ratio of MIC for CAM to MIC for test compound for antibacterial activity against erythromycin-resistant Streptococcus pneumoniae AB11 expressing the ermB and mefA incubated for 24 hrs by broth dilution method; outline: as §2
Streptococcus pneumoniae [12] = test: Ratio of MIC for CAM to MIC for test compound for antibacterial activity against erythromycin-resistant Streptococcus pneumoniae B1 expressing the ermB incubated for 24 hrs by broth dilution method; outline: as §2

COc1ccc(-c2cn(C[C@@H]3CN(C)C[C@@H](C)[C@@H](O)[C@H](C)C[C@@](C)(OC)[C@H](O[C@@H]4O[C@H](C)C[C@H](N(C)C)[C@H]4O)[C@@H](C)[C@H](O[C@H]4C[C@@](C)(OC)[C@@H](O)[C@H](C)O4)[C@@H](C)C(=O)O3)nn2)cc1
MIC (Staphylococcus aureus [1]): 256 µg/mL (≈ 287 µM) | MIC (Bacillus subtilis): 64 µg/mL (≈ 71.7 µM) | MIC (Escherichia coli): > 128 µg/mL | MIC (Streptococcus pneumoniae [2]): 128 µg/mL (≈ 143 µM) | MIC (Pseudomonas aeruginosa): > 128 µg/mL | MIC (Streptococcus pyogenes [3]): 4 µg/mL (≈ 4.48 µM) | MIC (Streptococcus pneumoniae [4]): 256 µg/mL (≈ 287 µM) | MIC (Staphylococcus aureus [5]): 256 µg/mL (≈ 287 µM) | MIC (Streptococcus pyogenes [6]): 64 µg/mL (≈ 71.7 µM) | MIC (Staphylococcus aureus [7]): 32 µg/mL (≈ 35.9 µM)

CO[C@]1(C)C[C@@H](C)[C@H](O)[C@H](C)CN(C)C[C@H](Cn2cc(-c3ccccc3)nn2)OC(=O)[C@H](C)[C@@H](O[C@H]2C[C@@](C)(OC)[C@@H](O)[C@H](C)O2)[C@H](C)[C@H]1O[C@@H]1O[C@H](C)C[C@H](N(C)C)[C@H]1O
MIC (Staphylococcus aureus [1]): 256 µg/mL (≈ 297 µM) | MIC (Bacillus subtilis): 1 µg/mL (≈ 1.16 µM) | MIC (Escherichia coli): 32 µg/mL (≈ 37.1 µM) | MIC (Streptococcus pneumoniae [2]): 128 µg/mL (≈ 148 µM) | MIC (Pseudomonas aeruginosa): 64 µg/mL (≈ 74.2 µM) | MIC (Streptococcus pyogenes [3]): 0.12 µg/mL (≈ 0.139 µM) | MIC (Streptococcus pneumoniae [4]): 256 µg/mL (≈ 297 µM) | MIC (Staphylococcus aureus [5]): 256 µg/mL (≈ 297 µM) | MIC (Streptococcus pyogenes [6]): 128 µg/mL (≈ 148 µM) | MIC (Staphylococcus aureus [7]): 1 µg/mL (≈ 1.16 µM)

CO[C@]1(C)C[C@@H](C)[C@H](O)[C@H](C)CN(C)[C@H](Cn2cc(-c3ccccn3)nn2)COC(=O)[C@H](C)[C@@H](O[C@H]2C[C@@](C)(OC)[C@@H](O)[C@H](C)O2)[C@H](C)[C@H]1O[C@@H]1O[C@H](C)C[C@H](N(C)C)[C@H]1O
MIC (Staphylococcus aureus [1]): 256 µg/mL (≈ 297 µM) | MIC (Bacillus subtilis): 32 µg/mL (≈ 37.1 µM) | MIC (Escherichia coli): 64 µg/mL (≈ 74.2 µM) | MIC (Streptococcus pneumoniae [2]): 128 µg/mL (≈ 148 µM) | MIC (Pseudomonas aeruginosa): 64 µg/mL (≈ 74.2 µM) | MIC (Streptococcus pyogenes [3]): 4 µg/mL (≈ 4.63 µM) | MIC (Streptococcus pneumoniae [4]): 256 µg/mL (≈ 297 µM) | MIC (Staphylococcus aureus [5]): 256 µg/mL (≈ 297 µM) | MIC (Streptococcus pyogenes [6]): 256 µg/mL (≈ 297 µM) | MIC (Staphylococcus aureus [7]): 16 µg/mL (≈ 18.5 µM)

COc1ccc(-c2cn(C[C@@H]3COC(=O)[C@H](C)[C@@H](O[C@H]4C[C@@](C)(OC)[C@@H](O)[C@H](C)O4)[C@H](C)[C@@H](O[C@@H]4O[C@H](C)C[C@H](N(C)C)[C@H]4O)[C@](C)(OC)C[C@@H](C)[C@H](O)[C@H](C)CN3C)nn2)cc1
MIC (Staphylococcus aureus [1]): 32 µg/mL (≈ 35.9 µM) | MIC (Bacillus subtilis): 32 µg/mL (≈ 35.9 µM) | MIC (Escherichia coli): > 128 µg/mL | MIC (Streptococcus pneumoniae [2]): 128 µg/mL (≈ 143 µM) | MIC (Pseudomonas aeruginosa): > 128 µg/mL | MIC (Streptococcus pyogenes [3]): 4 µg/mL (≈ 4.48 µM) | MIC (Streptococcus pneumoniae [4]): 128 µg/mL (≈ 143 µM) | MIC (Staphylococcus aureus [5]): 128 µg/mL (≈ 143 µM) | MIC (Streptococcus pyogenes [6]): 128 µg/mL (≈ 143 µM) | MIC (Staphylococcus aureus [7]): 64 µg/mL (≈ 71.7 µM)

CO[C@]1(C)C[C@@H](C)[C@H](O)[C@H](C)CN(C)C[C@@H](COCc2cn(-c3ccc(C(C)C)cc3)nn2)OC(=O)[C@H](C)[C@@H](O[C@H]2C[C@@](C)(OC)[C@@H](O)[C@H](C)O2)[C@H](C)[C@H]1O[C@@H]1O[C@H](C)C[C@H](N(C)C)[C@H]1O
MIC (Staphylococcus aureus [1]): 32 µg/mL (≈ 34.3 µM) | MIC (Bacillus subtilis): 1 µg/mL (≈ 1.07 µM) | MIC (Escherichia coli): 64 µg/mL (≈ 68.5 µM) | Ratio (Streptococcus pyogenes [8]): 8 - 16 | MIC (Streptococcus pneumoniae [2]): 16 µg/mL (≈ 17.1 µM) | Ratio (Staphylococcus aureus [9]): 8 - 16 | MIC (Pseudomonas aeruginosa): 128 µg/mL (≈ 137 µM) | MIC (Streptococcus pyogenes [3]): 4 µg/mL (≈ 4.28 µM) | MIC (Streptococcus pneumoniae [4]): 16 µg/mL (≈ 17.1 µM) | Ratio (Staphylococcus aureus [10]): 8 - 16 | MIC (Staphylococcus aureus [5]): 32 µg/mL (≈ 34.3 µM) | MIC (Streptococcus pyogenes [6]): 16 µg/mL (≈ 17.1 µM) | Ratio (Streptococcus pneumoniae [11]): 8 - 16 | MIC (Staphylococcus aureus [7]): 4 µg/mL (≈ 4.28 µM) | Ratio (Streptococcus pneumoniae [12]): 8 - 16

CO[C@]1(C)C[C@@H](C)[C@H](O)[C@H](C)CN(C)C[C@H](COCc2cn(-c3cccc(C(F)(F)F)c3)nn2)OC(=O)[C@H](C)[C@@H](O[C@H]2C[C@@](C)(OC)[C@@H](O)[C@H](C)O2)[C@H](C)[C@H]1O[C@@H]1O[C@H](C)C[C@H](N(C)C)[C@H]1O
MIC (Staphylococcus aureus [1]): 256 µg/mL (≈ 267 µM) | MIC (Bacillus subtilis): 1 µg/mL (≈ 1.04 µM) | MIC (Escherichia coli): 64 µg/mL (≈ 66.7 µM) | MIC (Streptococcus pneumoniae [2]): 64 µg/mL (≈ 66.7 µM) | MIC (Pseudomonas aeruginosa): 16 µg/mL (≈ 16.7 µM) | MIC (Streptococcus pyogenes [3]): 2 µg/mL (≈ 2.08 µM) | MIC (Streptococcus pneumoniae [4]): 128 µg/mL (≈ 133 µM) | MIC (Staphylococcus aureus [5]): 256 µg/mL (≈ 267 µM) | MIC (Streptococcus pyogenes [6]): 64 µg/mL (≈ 66.7 µM) | MIC (Staphylococcus aureus [7]): 1 µg/mL (≈ 1.04 µM)
